Results from publication PMC3158287 (Nature chemical biology, 2011).
Where a chain is given by its changes, count along the chain named. Where two headings read alike, the source gives them in different places.

Assays:
[1] = tested on: HeLa cells overexpressing wild-type OSBP; experiment: Overexpression-viability assay, wild-type OSBP-Myc-His; type: cell-based, human; conditions: 48 h, versus lacZ
[2] = tested on: human cancer cell lines; conditions: cited from earlier work
[3] = biological target: T1, OSBP^M446W (Homo sapiens, UniProt P22059, M446W); experiment: [3H]25-OHC binding assay, OSBP M446W mutant
T1 sequence (P22059 1-807 M446W): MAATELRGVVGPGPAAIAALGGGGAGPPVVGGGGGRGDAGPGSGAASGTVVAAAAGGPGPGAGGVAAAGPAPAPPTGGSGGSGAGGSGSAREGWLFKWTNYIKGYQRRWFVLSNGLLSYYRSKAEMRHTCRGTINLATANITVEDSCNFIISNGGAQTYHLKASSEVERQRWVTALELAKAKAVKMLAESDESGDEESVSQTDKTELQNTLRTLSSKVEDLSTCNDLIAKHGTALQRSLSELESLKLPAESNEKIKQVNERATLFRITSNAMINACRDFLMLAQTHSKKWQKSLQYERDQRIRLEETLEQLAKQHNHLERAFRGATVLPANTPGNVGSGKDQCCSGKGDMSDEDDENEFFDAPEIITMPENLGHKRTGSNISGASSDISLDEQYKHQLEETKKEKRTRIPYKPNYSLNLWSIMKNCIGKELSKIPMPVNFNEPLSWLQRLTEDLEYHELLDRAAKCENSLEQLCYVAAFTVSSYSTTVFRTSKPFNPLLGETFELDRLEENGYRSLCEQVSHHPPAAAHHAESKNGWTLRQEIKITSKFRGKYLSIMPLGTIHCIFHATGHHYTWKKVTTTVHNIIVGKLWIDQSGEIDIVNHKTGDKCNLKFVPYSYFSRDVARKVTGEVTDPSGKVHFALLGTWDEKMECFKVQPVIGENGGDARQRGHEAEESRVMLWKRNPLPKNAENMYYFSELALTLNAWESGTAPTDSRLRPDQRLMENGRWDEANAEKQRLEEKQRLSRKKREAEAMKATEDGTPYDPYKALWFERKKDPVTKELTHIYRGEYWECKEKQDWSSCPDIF

[4] = biological target: T2, OSBP (Homo sapiens, UniProt P22059); experiment: OSBP protein levels by western blotting; type: cell-based; conditions: HCT-116 cells
T2 sequence (P22059 1-807): T1 sequence (P22059 1-807 M446W) with W446M
Procedure, shortened: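 HCT-116 cells were treated with test compound at 50 nM or 10 nM over a time course including 24 h. Some samples also received proteasome inhibitor MG-132 or lactacystin. OSBP was measured by western blotting with polyclonal rabbit anti-OSBP (N-terminus) antibody. Data are n = 3, compared with vehicle-treated cells by two-tailed Student's t-test.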

[5] = tested on: CERT; experiment: CERT protein amount in treated cells; type: cell-based, human; conditions: GI90 concentration, HCT-116 or A549 cells
[6] = biological target: T3, ORP4L-Myc-His (Homo sapiens, UniProt Q969R2); experiment: [3H]25-OHC charcoal-dextran binding assay, ORP4L-Myc-His
T3 sequence (Q969R2 1-916): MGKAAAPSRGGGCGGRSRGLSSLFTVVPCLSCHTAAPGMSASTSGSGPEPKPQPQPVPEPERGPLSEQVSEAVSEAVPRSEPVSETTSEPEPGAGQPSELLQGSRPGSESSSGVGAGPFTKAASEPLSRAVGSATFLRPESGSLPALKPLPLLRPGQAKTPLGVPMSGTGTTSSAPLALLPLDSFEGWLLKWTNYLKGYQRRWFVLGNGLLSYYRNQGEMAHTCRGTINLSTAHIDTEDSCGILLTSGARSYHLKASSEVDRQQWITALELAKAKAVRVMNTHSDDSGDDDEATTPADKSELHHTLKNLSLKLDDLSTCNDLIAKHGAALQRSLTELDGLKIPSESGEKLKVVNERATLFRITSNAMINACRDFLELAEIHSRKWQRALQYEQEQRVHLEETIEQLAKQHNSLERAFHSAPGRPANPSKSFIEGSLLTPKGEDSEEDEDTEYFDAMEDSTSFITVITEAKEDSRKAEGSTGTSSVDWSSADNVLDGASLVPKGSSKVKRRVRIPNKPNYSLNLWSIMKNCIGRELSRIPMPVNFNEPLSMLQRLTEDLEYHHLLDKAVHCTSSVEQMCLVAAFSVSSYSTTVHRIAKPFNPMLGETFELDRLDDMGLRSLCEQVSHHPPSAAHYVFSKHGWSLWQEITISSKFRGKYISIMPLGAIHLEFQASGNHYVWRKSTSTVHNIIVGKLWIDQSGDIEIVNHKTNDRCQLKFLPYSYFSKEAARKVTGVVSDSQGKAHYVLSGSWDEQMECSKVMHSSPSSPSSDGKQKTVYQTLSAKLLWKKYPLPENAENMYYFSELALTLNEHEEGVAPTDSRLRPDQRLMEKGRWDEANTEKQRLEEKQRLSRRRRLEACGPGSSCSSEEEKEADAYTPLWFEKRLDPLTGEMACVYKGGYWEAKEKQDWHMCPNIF

SMILES	Desensitization factor by OSBP overexpression (relative GI30) [1]	GI50 (half-maximal inhibitory concentration) [2]	Ki ([3]; read-out: Ki, OSBP^M446W, competition with [3H]25-OHC, mean ± s.d.) [nM]	Reduction in OSBP protein levels ([4]; 10 nM, 24 h)	Amount of CERT protein [5]	Ki ([6]; read-out: Ki, ORP4L-Myc-His, competition with 20 nM [3H]25-OHC, mean ± s.d.) [nM]	Ki [3] [nM]	Effect on OSBP levels (compound alone) ([4]; 25-OHC 10 μM)	Factor by which affinity for ORP4L is lower than affinity for OSBP ([6]; ratio of Ki values ORP4L / OSBP)
COc1ccc(C(=O)O[C@H]2[C@H](O[C@@H]3[C@@H](OC(C)=O)[C@H](O[C@H]4C[C@H]5[C@@H]6CC=C7C[C@@H](O)CC[C@]7(C)[C@H]6CC[C@]5(C)[C@@]4(O)[C@H](C)C(=O)CCC(C)C)OC[C@@H]3O)OC[C@@H](O)[C@@H]2O)cc1 [OSW-1]	2–5	nanomolar range	18	approximately 75%	not affected	54 ± 11			
CC(C)=CCC/C(C)=C/Cc1c(O)cc(/C=C/c2cc(O)c3c(c2)C[C@@H]2C(C)(C)[C@H](O)[C@H](O)C[C@@]2(C)O3)cc1O [schweinfurthin A]	2–5	nanomolar range					60	no effect	~ 40
